Experimental data published in ChEMBL document CHEMBL4765291, “Design, synthesis and biological evaluation of novel 3,4-dihydro-2(1H)-quinolinone derivatives as potential chitin synthase inhibitors and antifungal agents” (Eur J Med Chem, 2020).
≈ marks a conversion by molar mass, not a printed value.

Key:
Aspergillus flavus [1] = experiment: Synergistic antifungal activity against Aspergillus flavus ATCC 16870 assessed as fractional inhibitory concentration index in presence of Polyoxin B by two-fold broth dilution checkerboard method; assay type: functional
Procedure, shortened: (§1)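 Checkerboard combined with two-fold broth dilution, pairing test compound with fluconazole or polyoxin B. FIC index = (MIC A combined/MIC A alone) + (MIC B combined/MIC B alone); >2 antagonistic, 1–2 additive, ≤1 synergistic. Three independent repeats.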

Cryptococcus neoformans [2] = experiment: Synergistic antifungal activity against Cryptococcus neoformans ATCC 32719 assessed as fractional inhibitory concentration index in presence of Polyoxin B by checkerboard method; assay type: functional; procedure, shortened: as §1
Candida albicans [3] = experiment: Synergistic antifungal activity against Candida albicans ATCC 90023 assessed as fractional inhibitory concentration index in presence of Polyoxin B by checkerboard method; assay type: functional; procedure, shortened: as §1
Candida albicans [4] = experiment: Synergistic antifungal activity against Candida albicans ATCC 76615 assessed as fractional inhibitory concentration index in presence of Polyoxin B by checkerboard method; assay type: functional; procedure, shortened: as §1
Aspergillus fumigatus [5] = experiment: Synergistic antifungal activity against Aspergillus fumigatus GIMCC 3.19 assessed as fractional inhibitory concentration index in presence of Polyoxin B by checkerboard method; assay type: functional; procedure, shortened: as §1
Aspergillus flavus [6] = experiment: Synergistic antifungal activity against Aspergillus flavus ATCC 16870 assessed as fractional inhibitory concentration index in presence of fluconazole by checkerboard method; assay type: functional; procedure, shortened: as §1
Cryptococcus neoformans [7] = experiment: Synergistic antifungal activity against Cryptococcus neoformans ATCC 32719 assessed as fractional inhibitory concentration index in presence of fluconazole by checkerboard method; assay type: functional; procedure, shortened: as §1
Candida albicans [8] = experiment: Synergistic antifungal activity against Candida albicans ATCC 90023 assessed as fractional inhibitory concentration index in presence of fluconazole by checkerboard method; assay type: functional; procedure, shortened: as §1
Candida albicans [9] = experiment: Synergistic antifungal activity against Candida albicans ATCC 76615 assessed as fractional inhibitory concentration index in presence of fluconazole by checkerboard method; assay type: functional; procedure, shortened: as §1
Aspergillus fumigatus [10] = experiment: Synergistic antifungal activity against Aspergillus fumigatus GIMCC 3.19 assessed as fractional inhibitory concentration index in presence of fluconazole by checkerboard method; assay type: functional; procedure, shortened: as §1
Candida tropicalis = experiment: Inhibition of Candida tropicalis ATCC 750 chitin synthase at 300 ug/ml using UDP-GlcNAc as substrate relative to control; conditions: dose 300.0 µg/ml
Procedure, shortened: (§2)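 Chitin synthase prepared from C. tropicalis ATCC 750 by low- and high-speed centrifugation. DMSO stocks (10 mg/mL) diluted in 50 mM Tris-HCl pH 7.5; test concentrations 300–9.375 µg/mL. Chitin synthesized in WGA-coated wells, bound with WGA-HRP, washed, developed with TMB/H2O2, stopped with 2 M H2SO4, OD read. Duplicate; polyoxin B positive control.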

[11] = Inhibition of Candida tropicalis ATCC 750 chitin synthase using UDP-GlcNAc as substrate; procedure, shortened: as §2
[12] = Noncompetitive inhibition of Candida tropicalis ATCC 750 chitin synthase using […] as substrate by Lineweaver-Burk plot
Procedure, shortened: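 Same WGA-capture chitin synthase assay, run with UDP-GlcNAc at 0.5, 1.0, 1.5 and 2.0 mM and inhibitor at 0, 0.032, 0.126 and 0.25 mM. Inhibition type read from Lineweaver-Burk plots; Ki taken from the intersection of the lines.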

Candida albicans [13] = experiment: Antifungal activity against Candida albicans ATCC 90023 incubated for 48 hrs by two-fold broth dilution analysis; assay type: functional
Procedure, shortened: (§3)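 Stock solutions in DMSO, diluted to 0.25–512 µg/mL; two-fold serial broth dilution in 96-well plates. Fungi grown on modified Sabouraud chloramphenicol agar (1% peptone, 2% glucose, […]). Incubated 48 h at 37 °C, then MIC (µg/mL) recorded. Fluconazole and polyoxin B as positive controls; each group tested in triplicate.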

Cryptococcus neoformans [14] = experiment: Antifungal activity against Cryptococcus neoformans ATCC 32719 incubated for 48 hrs by two-fold broth dilution analysis; assay type: functional; procedure, shortened: as §3
Aspergillus flavus [15] = experiment: Antifungal activity against Aspergillus flavus ATCC 16870 incubated for 48 hrs by two-fold broth dilution analysis; assay type: functional; procedure, shortened: as §3
Staphylococcus aureus [16] = experiment: Antibacterial activity against methicillin-resistant Staphylococcus aureus N. 315; assay type: functional
Procedure, shortened: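 Two-fold serial broth dilution in 96-well plates per national clinical standard; beef extract peptone medium (1% peptone, 0.3% beef extract, 0.5% NaCl, […]). Compounds from DMSO stock diluted to test concentrations; incubation 18–24 h. MIC recorded; each group tested independently in triplicate.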

Candida albicans [17] = experiment: Antifungal activity against Candida albicans ATCC 76615 incubated for 48 hrs by two-fold broth dilution analysis; assay type: functional; procedure, shortened: as §3
Aspergillus fumigatus [18] = experiment: Antifungal activity against Aspergillus fumigatus GIMCC 3.19 incubated for 48 hrs by two-fold broth dilution analysis; assay type: functional; procedure, shortened: as §3
Staphylococcus aureus [19] = experiment: Antibacterial activity against Staphylococcus aureus ATCC 25923; assay type: functional
Procedure, shortened: (§4)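 Two-fold serial broth dilution in 96-well plates following National Committee standards; compounds tested at different concentrations. Medium: beef extract peptone (1% peptone, 0.3% beef extract, 0.5% NaCl). Incubation 18–24 h. MIC recorded; streptomycin and norfloxacin as control drugs; each group tested in triplicate.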

Bacillus subtilis = experiment: Antibacterial activity against Bacillus subtilis ATCC 6633; assay type: functional; procedure, shortened: as §4
Pseudomonas aeruginosa = experiment: Antibacterial activity against Pseudomonas aeruginosa ATCC 9027; assay type: functional; procedure, shortened: as §4
Proteus vulgaris = experiment: Antibacterial activity against Bacillus proteus ATCC 8427; assay type: functional; procedure, shortened: as §4
Escherichia coli = experiment: Antibacterial activity against Escherichia coli JM 109

SMILES | fractional inhibitory concentration index (FICI) (Aspergillus flavus [1]) | fractional inhibitory concentration index (FICI) (Cryptococcus neoformans [2]) | fractional inhibitory concentration index (FICI) (Candida albicans [3]) | fractional inhibitory concentration index (FICI) (Candida albicans [4]) | fractional inhibitory concentration index (FICI) (Aspergillus fumigatus [5]) | fractional inhibitory concentration index (FICI) (Aspergillus flavus [6]) | fractional inhibitory concentration index (FICI) (Cryptococcus neoformans [7]) | inhibition (Candida tropicalis) [%] | IC50 [11] [µM] | MIC (Candida albicans [13]) [µg/mL] | MIC (Cryptococcus neoformans [14]) [µg/mL] | MIC (Aspergillus flavus [15]) [µg/mL] | MIC (Staphylococcus aureus [16]) [µg/mL] | MIC (Candida albicans [17]) [µg/mL] | MIC (Aspergillus fumigatus [18]) [µg/mL] | MIC (Staphylococcus aureus [19]) [µg/mL] | MIC (Bacillus subtilis) [µg/mL] | MIC (Pseudomonas aeruginosa) [µg/mL] | MIC (Proteus vulgaris) [µg/mL] | MIC (Escherichia coli) [µg/mL] | also measured
Cc1cccc(NC(=O)/C=C/C(=O)NC2Cc3ccccc3NC2=O)c1 (stereo not given) | 1 | 2 | 0.375 | 1 | 0.75 | 1.5 | 1.5 | 78.3 | 90 | 1 (≈ 2.86 µM) | 64 (≈ 183 µM) | 2 (≈ 5.72 µM) | 512 (≈ 1470 µM) | 2 (≈ 5.72 µM) | 4 (≈ 11.4 µM) | 128 (≈ 366 µM) | 256 (≈ 733 µM) | 512 (≈ 1470 µM) | 256 (≈ 733 µM) | 512 (≈ 1470 µM) | fractional inhibitory concentration index (FICI) (Candida albicans [8]): 0.5; fractional inhibitory concentration index (FICI) (Candida albicans [9]): 1.5; fractional inhibitory concentration index (FICI) (Aspergillus fumigatus [10]): 0.75; Ki [12]: 120 µM
COc1ccccc1NC(=O)/C=C/C(=O)NC1Cc2ccccc2NC1=O (stereo not given) | 0.75 | 1 | 0.375 | 0.5 | 0.375 | 1 | 0.5 | 82.3 | 160 | 1 (≈ 2.74 µM) | 8 (≈ 21.9 µM) | 2 (≈ 5.47 µM) | 256 (≈ 701 µM) | 1 (≈ 2.74 µM) | 4 (≈ 10.9 µM) | 128 (≈ 350 µM) | 256 (≈ 701 µM) | 512 (≈ 1400 µM) | 256 (≈ 701 µM) | 256 (≈ 701 µM) | fractional inhibitory concentration index (FICI) (Candida albicans [8]): 0.5; fractional inhibitory concentration index (FICI) (Candida albicans [9]): 0.75; fractional inhibitory concentration index (FICI) (Aspergillus fumigatus [10]): 0.375
O=C(/C=C/C(=O)NC1Cc2ccccc2NC1=O)Nc1ccc(F)c(F)c1 (stereo not given) | – | – | – | – | – | – | – | 66.5 | 340 | 2 (≈ 5.39 µM) | 16 (≈ 43.1 µM) | 8 (≈ 21.5 µM) | 512 (≈ 1380 µM) | 4 (≈ 10.8 µM) | 8 (≈ 21.5 µM) | 256 (≈ 689 µM) | 512 (≈ 1380 µM) | 512 (≈ 1380 µM) | 512 (≈ 1380 µM) | 512 (≈ 1380 µM) | –
